{"data": "Experimental data of several laboratories", "target": "Receptor-type tyrosine-protein kinase FLT3 (FLT3, Homo sapiens, UniProt P36888)", "Sequence (P36888 27-993, as in one of the studies)": "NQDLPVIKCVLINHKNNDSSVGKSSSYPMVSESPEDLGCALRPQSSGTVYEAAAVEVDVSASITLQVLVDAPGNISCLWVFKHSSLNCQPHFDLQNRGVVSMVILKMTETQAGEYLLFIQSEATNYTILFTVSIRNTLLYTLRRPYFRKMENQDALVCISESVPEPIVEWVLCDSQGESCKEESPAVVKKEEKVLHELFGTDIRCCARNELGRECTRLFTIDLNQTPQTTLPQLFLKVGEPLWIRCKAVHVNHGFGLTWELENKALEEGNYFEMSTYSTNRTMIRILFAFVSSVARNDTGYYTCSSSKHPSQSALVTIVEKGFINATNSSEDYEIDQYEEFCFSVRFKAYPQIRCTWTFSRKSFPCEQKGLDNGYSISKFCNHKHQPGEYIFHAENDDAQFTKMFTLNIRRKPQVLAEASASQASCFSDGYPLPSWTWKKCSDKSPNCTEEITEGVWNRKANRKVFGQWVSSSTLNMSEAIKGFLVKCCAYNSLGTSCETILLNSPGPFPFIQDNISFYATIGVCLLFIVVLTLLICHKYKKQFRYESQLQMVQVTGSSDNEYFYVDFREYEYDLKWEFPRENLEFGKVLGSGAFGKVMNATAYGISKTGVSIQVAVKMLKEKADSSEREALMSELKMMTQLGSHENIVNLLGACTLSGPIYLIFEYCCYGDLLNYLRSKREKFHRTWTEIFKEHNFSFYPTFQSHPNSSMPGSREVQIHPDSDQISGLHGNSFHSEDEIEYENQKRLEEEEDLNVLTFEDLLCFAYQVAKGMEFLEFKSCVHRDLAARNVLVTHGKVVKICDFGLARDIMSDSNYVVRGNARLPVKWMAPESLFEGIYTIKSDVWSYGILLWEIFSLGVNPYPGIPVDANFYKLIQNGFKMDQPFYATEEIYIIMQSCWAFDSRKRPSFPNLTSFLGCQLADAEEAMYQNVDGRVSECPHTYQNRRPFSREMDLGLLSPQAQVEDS", "note": "Protocols differ between the studies behind these lines."}
{"Structure (SMILES)": "C[C@H](c1ccnc(Nc2nc3ccc(-c4cc(N(C)C)ncn4)cc3[nH]2)c1)N1CCN(C(=O)CC(F)(F)F)CC1", "observed": "target engagement in cells", "method": "BRET", "endpoint": "EC50", "value": "22000 nM"}
{"Structure (SMILES)": "CCCNc1ccnc(Nc2cccc(-c3cccnc3)c2)n1", "observed": "enzyme activity", "action": "inhibitor", "endpoint": "IC50", "value": "< 6 nM"}
{"Structure (SMILES)": "CN(C)c1ncnc(-c2ccc3nc(Nc4cc(CN5CCN(C(=O)CC(F)(F)F)CC5)ccn4)[nH]c3c2)c1Cl", "observed": "target engagement in cells", "method": "BRET", "endpoint": "EC50", "value": "> 50000 nM"}
{"Structure (SMILES)": "Cc1cc(Nc2cc(CN3CCOCC3)c3nc(C)c(Cc4ccc(Cl)cc4F)n3n2)n[nH]1", "observed": "enzyme activity", "action": "inhibitor", "method": "TR-FRET", "endpoint": "IC50", "value": "4 nM"}
{"Structure (SMILES)": "c1cc(Nc2nccc(NC3CCCCC3)n2)cc(-c2ncco2)c1", "observed": "enzyme activity", "action": "inhibitor", "endpoint": "IC50", "value": "336 nM"}
{"Structure (SMILES)": "COc1ccc2c(Oc3ccc4c(C(=O)Nc5ccccc5N)cccc4c3)ccnc2c1", "observed": "enzyme activity", "action": "inhibitor", "endpoint": "IC50", "value": "> 500 nM"}
{"Structure (SMILES)": "C[C@H](Nc1ccnc(Nc2cccc(-c3cccnc3)c2)n1)C(=O)O", "observed": "enzyme activity", "action": "inhibitor", "endpoint": "IC50", "value": "> 23000 nM"}
{"Structure (SMILES)": "CN(C)c1ccc(C=C2C(=O)Nc3ccccc32)cc1", "observed": "enzyme activity", "action": "inhibitor", "method": "radiometric", "endpoint": "IC50", "value": "70 nM"}
{"Structure (SMILES)": "Cc1cc(Nc2cc3ncccc3c(N[C@@H]3C[C@H]4CC[C@@H](C3)N4CCC#N)n2)n[nH]1", "observed": "target engagement in cells", "action": "inhibitor", "method": "BRET", "endpoint": "IC50", "value": "2000 nM"}
{"Structure (SMILES)": "Cc1ccc(C(=O)Nc2ccc(Oc3cc4cnn(C)c4cc3-c3cn[nH]c3)c(F)c2)c(=O)n1-c1ccc(F)cc1", "observed": "cell growth or viability", "method": "ATP luminescence", "endpoint": "IC50", "value": "7 nM"}
